In ChEMBL document CHEMBL1134466 (J Med Chem, 2001):

How the values were obtained:
Mus musculus [1] = assay: (§1) Toxicity to bone marrow granulocyte/macrophage progenitors per femur at a dose of 150 mg/kg (ip); format: organism-based; design: dose 150 mg/kg; details: in vivo
Procedure, shortened: (§2)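 Male B6D2F1 mice (5/group) given drug or vehicle ip, single dose or daily ×5. Femoral marrow harvested 24 h after the last dose and plated at 2 × 10^4 viable nucleated cells/mL in methylcellulose (0.8%) medium with 20% FBS and 10% pokeweed mitogen-stimulated spleen-conditioned medium. Cultured 7 days at 37 °C, 5% CO2; colonies >50 cells counted. Mean colonies given as % of control per femur, mean ± SEM.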

Mus musculus [2] = assay: (§3) Toxicity to bone marrow granulocyte/macrophage progenitors per femur at a dose of 200 mg/kg (ip); format: organism-based; design: dose 200 mg/kg; details: in vivo; procedure, shortened: as §2
Mus musculus [3] = assay: Antitumor activity in MX-1 Xenograft Model at a dose of 25 mg/kg (ip) measured as percent growth inhibition; format: functional; details: read-out: GI
Procedure, shortened: (§4)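 Nude mice implanted sc by trocar in right foreflank with 1-2 mm3 MX-1 fragments. At ca. 5 × 5 mm (~10 days), pair-matched into groups of 10. Dosed ip days 1-5 in 0.2 mL 1:2:7 Cremophor:ethanol:saline. Weights and caliper measurements taken twice weekly; weight change on day 8. GI = 100% × (1 − tumor weight treated/control). Partial shrinkage = final tumor weight below day-1 weight; complete = tumor gone.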

Mus musculus [4] = assay: Antitumor activity against B16 murine melanoma at a dose of 50 mg/kg (ip) measured as 60-day survivors (% LTS); format: functional
Procedure, shortened: (§5)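 Female B6D2F1 mice given 0.2 mL fresh B16 tumor brei ip (day 0), from sc-grown B16 in the same strain. Randomized 10/group and dosed ip on days 1-5 in 0.2 mL 1:2:7 Cremophor:ethanol:saline, freshly made. Mice monitored daily and weighed twice weekly; weight change taken on day 8. T/C = 100% × MST treated/control. 60-day survivors counted as long-term and excluded from MST.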

Mus musculus [5] = assay: Antitumor activity against B16 murine melanoma at a dose of 7.5 mg/kg (ip) measured as 60-day survivors (% LTS); format: functional; procedure, shortened: as §5
Mus musculus [6] = assay: Antitumor activity against B16 murine melanoma at a dose of 50 mg/kg (ip) measured as percent weight change on day 8; format: functional; procedure, shortened: as §5
Mus musculus [7] = assay: Antitumor activity against B16 murine melanoma at a dose of 7.5 mg/kg (ip) measured as percent weight change on day 8; format: functional; procedure, shortened: as §5
Mus musculus [8] = assay: Antitumor activity against B16 murine melanoma at a dose of 50 mg/kg (ip) measured as increased life span (% T/C); format: functional; procedure, shortened: as §5
Mus musculus [9] = assay: Antitumor activity against B16 murine melanoma at a dose of 7.5 mg/kg (ip) measured as increased life span (% T/C); format: functional; procedure, shortened: as §5
Mus musculus [10] = assay: Antitumor activity in MX-1 Xenograft Model at a dose of 50 mg/kg (ip) measured as percent weight change on day 8; format: functional; procedure, shortened: as §4
Mus musculus [11] = assay: Antitumor activity in MX-1 Xenograft Model at a dose of 25 mg/kg (ip) measured as number of mice with partial tumor regression; format: functional; procedure, shortened: as §4
Mus musculus [12] = assay: Antitumor activity in MX-1 Xenograft Model at a dose of 25 mg/kg (ip) measured as number of mice with complete tumor regression; format: functional; procedure, shortened: as §4
Mus musculus [13] = assay: Toxicity to bone marrow granulocyte/macrophage progenitors per femur at a dose of 100 mg/kg (ip); format: functional; procedure, shortened: as §2
Mus musculus [14] = assay: as §1; format: functional; procedure, shortened: as §2
Mus musculus [15] = assay: Toxicity to bone marrow granulocyte/macrophage progenitors per femur at a dose of 50 mg/kg (ip); format: functional; procedure, shortened: as §2
Mus musculus [16] = assay: Antitumor activity in MX-1 Xenograft Model at a dose of 50 mg/kg (ip) measured as percent growth inhibition; format: functional; details: read-out: GI; procedure, shortened: as §4
Mus musculus [17] = assay: Antitumor activity in MX-1 Xenograft Model at a dose of 50 mg/kg (ip) measured as number of mice with partial tumor regression; format: functional; procedure, shortened: as §4
Mus musculus [18] = assay: Antitumor activity in MX-1 Xenograft Model at a dose of 50 mg/kg (ip) measured as number of mice with complete tumor regression; format: functional; procedure, shortened: as §4
Mus musculus [19] = assay: Antitumor activity against B16 murine melanoma at a dose of 5 mg/kg (ip) measured as 60-day survivors (% LTS); format: functional; procedure, shortened: as §5
Mus musculus [20] = assay: Antitumor activity against B16 murine melanoma at a dose of 5 mg/kg (ip) measured as increased life span (% T/C); format: functional; procedure, shortened: as §5
Mus musculus [21] = assay: as §3; format: functional; procedure, shortened: as §2
Mus musculus [22] = assay: Antitumor activity against B16 murine melanoma at a dose of 100 mg/kg (ip) measured as 60-day survivors (% LTS); format: functional; procedure, shortened: as §5
Mus musculus [23] = assay: Antitumor activity against B16 murine melanoma at a dose of 100 mg/kg (ip) measured as percent weight change on day 8; format: functional; procedure, shortened: as §5
Mus musculus [24] = assay: Antitumor activity against B16 murine melanoma at a dose of 100 mg/kg (ip) measured as increased life span (% T/C); format: functional; procedure, shortened: as §5

Structure (SMILES) | LTS (Mus musculus [4]) [%] | Weight change (Mus musculus [6]) [%] | T/C (Mus musculus [8]) [%] | Weight change (Mus musculus [10]) [%] | Control (Mus musculus [13]) [%] | Control (Mus musculus [14]) [%] | Control (Mus musculus [15]) [%] | inhibition in vivo at 50 mg/kg (Mus musculus [16]) [%] | No. partial (Mus musculus [17]) | No. total (Mus musculus [18]) | also measured
O=[N+]([O-])c1ccc(COP(=O)(N(CCCl)CCCl)N(CCCl)CCCl)s1 | 0 | 8 | 166 | 1 | – | – | – | – | – | – | Control (Mus musculus [1]): 106%; Control (Mus musculus [2]): 81%; inhibition in vivo at 25 mg/kg (Mus musculus [3]): > 99%; LTS (Mus musculus [5]): 20%; Weight change (Mus musculus [7]): 10%; T/C (Mus musculus [9]): 248%; No. partial (Mus musculus [11]): 10; No. total (Mus musculus [12]): 0
O=[N+]([O-])c1ccc(COP(=O)(N(CCBr)CCBr)N(CCBr)CCBr)o1 | 0 | 11 | 202 | 11 | 32 | 23 | 102 | > 99 | 6 | 4 | –
O=[N+]([O-])c1ccc(COP(=O)(N(CCBr)CCBr)N(CCBr)CCBr)s1 | – | 10 | – | – | 64 | – | 93 | – | – | – | LTS (Mus musculus [19]): 0%; T/C (Mus musculus [20]): 185%
O=[N+]([O-])c1ccc(COP(=O)(N(CCCl)CCCl)N(CCCl)CCCl)o1 | – | – | – | 2 | 100 | 104 | – | 99 | 7 | 0 | Control (Mus musculus [21]): 26%; LTS (Mus musculus [22]): 10%; Weight change (Mus musculus [23]): 6%; T/C (Mus musculus [24]): 172%
